Experimental data as given in ChEMBL document CHEMBL1764975, “A new DNA gyrase inhibitor subclass of the cyclothialidine family based on a bicyclic dilactam-lactone scaffold. Synthesis and antibacterial properties” (J Med Chem, 2011).
In brackets after ≈: the same amount, converted by molar mass.

Assays:
[1] = system: Escherichia coli; assay: Antimicrobial activity against Escherichia coli 25922 after 18 hrs by agar dilution method; type: functional; details: Escherichia coli, 25922, 18 h
Method in brief: (§1)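 Agar dilution on Mueller-Hinton medium, inoculum 10⁴ CFU/spot; MIC is the minimum inhibitory concentration against the named strain.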

[2] = system: Streptococcus pyogenes; assay: Antimicrobial activity against Streptococcus pyogenes b15 after 18 hrs by agar dilution method; type: functional; details: b15, 18 h; method in brief: as §1
[3] = system: Escherichia coli; assay: Inhibition of Escherichia coli DNA gyrase A2B2 complex after 30 mins by supercoiling assay
[4] = system: Staphylococcus epidermidis; assay: Antimicrobial activity against Staphylococcus epidermidis 16/2 after 18 hrs by agar dilution method; type: functional; details: 16/2, 18 h; method in brief: as §1
[5] = system: Staphylococcus aureus; assay: (§2) Antimicrobial activity against Staphylococcus aureus Smith after 18 hrs by agar dilution method; type: functional; method in brief: as §1
[6] = system: Staphylococcus aureus; assay: as §2; type: functional; method in brief: as §1; remark: listed apart in the source
[7] = system: Enterococcus faecalis; assay: Antimicrobial activity against Enterococcus faecalis 6 after 18 hrs by agar dilution method; details: Enterococcus faecalis, 6, 18 h
[8] = system: Staphylococcus aureus; assay: Antimicrobial activity against Staphylococcus aureus Smith infected in iv dosed septicaemia Swiss albino mouse model after 4 days; type: functional; details: 96 h
Method in brief: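 Septicaemia model in mice infected with S. aureus Smith, compound given iv. In experiments with 0-1 survivors among 5-10 control mice, ED₅₀ (mg/kg) taken as lowest dose giving 3-5 survivors out of 5 infected mice.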

[9] = system: Staphylococcus aureus; assay: Antimicrobial activity against Staphylococcus aureus ATCC 25923 after 18 hrs by agar dilution method; type: functional; details: ATCC 25923, 18 h; method in brief: as §1
[10] = system: Stenotrophomonas maltophilia; assay: Antimicrobial activity against Xanthomonas maltophilia IAC 739 after 18 hrs by agar dilution method; type: functional; details: IAC 739, 18 h; method in brief: as §1
[11] = system: Staphylococcus aureus; assay: Antimicrobial activity against multidrug-resistant Staphylococcus aureus after 18 hrs by agar dilution method; type: functional
Method in brief: (§3)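 Agar dilution on Mueller-Hinton agar, inoculum 10⁴ CFU/spot, against panels of multiresistant clinical strains (S. aureus 11, E. faecalis 16, E. faecium 23). MIC_50/90 in μg/mL taken as the minimum concentration inhibiting at least 50% or 90% of the strains tested.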

[12] = system: Enterococcus faecium; assay: Antimicrobial activity against multidrug-resistant Enterococcus faecium after 18 hrs by agar dilution method; type: functional; method in brief: as §3
[13] = system: Enterococcus faecalis; assay: Antimicrobial activity against multidrug-resistant Enterococcus faecalis after 18 hrs by agar dilution method; type: functional; method in brief: as §3

MNEC [3] [µg/mL]	MIC [5] [µg/mL]	SMILES	ED50 [8] [mg/kg]	also measured
0.05	2 (≈ 3.78 µM)	COc1cc(O)c2c(c1Br)C(=O)O[C@H](C)C(=O)NCC(=O)N[C@H](c1nc(C)no1)CSC2	> 12.5	–
0.1	16	COc1cc(O)c2c(c1Br)C(=O)OCCN(C(=O)[C@@H](N)CC(C)C)CC(=O)N[C@H](c1nc(C)no1)CSC2.Cl	–	–
0.1	64 (≈ 110 µM)	COc1cc(O)c2c(c1Br)C(=O)OCCN(S(C)(=O)=O)CC(=O)N[C@H](c1nc(C)no1)CSC2	–	–
0.01	16 (≈ 29.4 µM)	COc1cc(O)c2c(c1Br)C(=O)OCCN(C(C)=O)CC(=O)N[C@H](c1nc(C)no1)CSC2	–	–
0.05	1	COc1cc(O)c2c(c1Br)C(=O)OCCN(C)CC(=O)N[C@H](c1nc(C)no1)CSC2.Cl	> 25	–
0.2	> 64	COc1cc(O)c2c(c1Br)C(=O)O[C@H](c1ccccc1)C(=O)NCC(=O)N[C@H](c1nc(C)no1)CSC2	–	–
0.1	8 (≈ 14 µM)	COc1cc(O)c2c(c1Br)C(=O)OCCN(C(=O)C1CC1)CC(=O)N[C@H](c1nc(C)no1)CSC2	–	–
0.05	8 (≈ 14.7 µM)	COCc1noc([C@@H]2CSCc3c(O)cc(OC)c(Br)c3C(=O)OCC(=O)NCC(=O)N2)n1	–	–
0.01	10 (≈ 20.1 µM)	COc1cc(O)c2c(c1C)C(=O)O[C@H](CO)CCCC(=S)N[C@H](c1nc(CO)no1)CSC2	–	–
0.005	2 (≈ 4.29 µM)	COc1cc(O)c2c(c1C)C(=O)OCC(=S)NCC(=O)N[C@H](c1nc(C)no1)CSC2	> 25	–
0.1	0.5	COc1cc(O)c2c(c1Br)C(=O)OCCNCC(=S)N[C@H](c1nc(C)no1)CSC2.Cl	> 25	–
0.1	2.37 (≈ 5.52 µM)	COC(=O)[C@@H]1CSCc2c(O)cc(OC)c(C)c2C(=O)OCCOCC(=S)N1	–	–
0.002	0.5 (≈ 1.04 µM)	COc1cc(O)c2c(c1C)C(=O)OC[C@H](CO)CCC(=S)N[C@H](c1nc(C)no1)CSC2	12.5	–

Continued, molecule first:

SMILES	MNEC [3] [µg/mL]	MIC [5] [µg/mL]	ED50 [8] [mg/kg]	also measured
COc1cc(O)c2c(c1Br)C(=O)OCC(=O)NCC(=S)N[C@H](c1nc(CNC(C)C)no1)CSC2.Cl	0.02	0.5	12	MIC [1]: > 64 µg/mL; MIC [2]: 0.25 µg/mL; MIC [4]: < 0.12 µg/mL; MIC [6]: 0.5 µg/mL; MIC [7]: 0.25 µg/mL; MIC [9]: 1 µg/mL; MIC [10]: 16 µg/mL
COc1cc(O)c2c(c1Cl)C(=O)OCCCCC(=S)N[C@H](c1nc(C)no1)CSC2	0.002	0.25 (≈ 0.53 µM)	–	–
COc1cc(O)c2c(c1Br)C(=O)OCC(=O)N(C)CC(=S)N[C@H](c1nc(C)no1)CSC2	0.05	0.5 (≈ 0.917 µM)	–	–
COc1cc(O)c2c(c1Br)C(=O)OCC(=O)NCC(=S)N[C@H](c1nc(CN)no1)CSC2.Cl	0.05	1	> 12	–
COc1cc(O)c2c(c1C)C(=O)OCC(=S)NCC(=S)N[C@H](c1nc(C)no1)CSC2	0.002	0.5 (≈ 1.04 µM)	–	–
COc1cc(O)c2c(c1Br)C(=O)OCC(=O)NCC(=O)N[C@H](c1nc(CNC(C)C)no1)CSC2.Cl	0.02	16	–	–
COc1cc(O)c2c(c1Br)C(=O)OCC(=O)N(C)CC(=O)N[C@H](c1nc(C)no1)CSC2	0.05	2 (≈ 3.78 µM)	> 12.5	–
COc1cc(O)c2c(c1C)C(=O)OCCCCC(=S)N[C@H](c1nc(CO)no1)CSC2	0.001	0.25 (≈ 0.535 µM)	25	–
COc1cc(O)c2c(c1Br)C(=O)OCCN(C(=O)C(C)(C)C)CC(=O)N[C@H](c1nc(C)no1)CSC2	0.05	0.5 (≈ 0.854 µM)	> 12	–
COc1cc(O)c2c(c1Br)C(=O)OCCNCC(=O)N[C@H](c1nc(C)no1)CSC2.Cl	0.01	1	25	–
COC(=O)[C@@H]1CSCc2c(O)cc(OC)c(C)c2C(=O)OCCCC/C(S)=N/1	0.01	–	–	–
COc1cc(O)c2c(c1Br)C(=O)OCCN(C(=O)[C@H](C)N)CC(=O)N[C@H](c1nc(C)no1)CSC2.Cl	0.1	> 64	–	–
COc1cc(O)c2c(c1Br)C(=O)OCC(=O)NCC(=O)N[C@H](c1nc(C3CC3)no1)CSC2	0.02	2 (≈ 3.69 µM)	6	–
COc1cc(O)c2c(c1Cl)C(=O)OCC(=O)NCC(=O)N[C@H](c1nc(C)no1)CSC2	0.02	8 (≈ 17 µM)	25	–
COc1cc(O)c2c(c1Cl)C(=O)OCCCCC(=O)N[C@H](c1nc(C)no1)CSC2	0.005	0.25 (≈ 0.548 µM)	> 25	–
COc1cc(O)c2c(c1C)C(=O)O[C@H](CO)CCCC(=S)N[C@H](c1nc(CN)no1)CSC2	0.005	32 (≈ 64.4 µM)	–	–
COc1cc(O)c2c(c1C)C(=O)OC[C@@H](CO)CCC(=S)N[C@H](c1nc(C)no1)CSC2	0.05	1 (≈ 2.08 µM)	> 25	–
COc1cc(O)c2c(c1Br)C(=O)OCC(=O)NCC(=O)N[C@H](c1nc(CO)no1)CSC2	0.02	32 (≈ 60.2 µM)	–	–
COc1cc(O)c2c(c1C)C(=O)OC[C@@H](CO)CCC(=O)N[C@H](c1nc(C)no1)CSC2	0.1	64 (≈ 137 µM)	–	–
COc1cc(O)c2c(c1Br)C(=O)OCC(=O)NCC(=O)N[C@H](c1nc(CN)no1)CSC2.Cl	0.1	32	–	–
COc1cc(O)c2c(c1Br)C(=O)O[C@H](C)C(=O)NCC(=S)N[C@H](c1nc(C)no1)CSC2	0.2	0.5 (≈ 0.917 µM)	> 12.5	–
COc1cc(O)c2c(c1C)C(=O)OC[C@H](CO)CCC(=O)N[C@H](c1nc(C)no1)CSC2	0.005	8 (≈ 17.2 µM)	–	–
COc1cc(O)c2c(c1Br)C(=O)OCCCCC(=S)N[C@H](c1nc(CN)no1)CSC2.Cl	0.05	0.5	12.5	–
COc1cccc(OC)c1C(=O)N[C@@H]1C(=O)N2[C@@H]1SC(C)(C)[C@@H]2C(=O)O [METHICILLIN]	–	–	–	MIC50 [11]: 256 µg/mL (≈ 673 µM); MIC90 [11]: > 256 µg/mL
CO[C@@H]1[C@@H](OC(N)=O)[C@@H](O)[C@H](Oc2ccc3c(O)c(NC(=O)c4ccc(O)c(CC=C(C)C)c4)c(=O)oc3c2C)OC1(C)C [NOVOBIOCIN]	–	–	3	MIC [1]: > 64 µg/mL; MIC [2]: 1 µg/mL (≈ 1.63 µM); MIC [4]: 0.25 µg/mL (≈ 0.408 µM); MIC [6]: 0.12 µg/mL (≈ 0.196 µM); MIC [7]: 4 µg/mL (≈ 6.53 µM); MIC [9]: 0.25 µg/mL (≈ 0.408 µM); MIC [10]: > 64 µg/mL
COc1cc(O)c2c(c1Br)C(=O)OCC(=S)NCC(=S)N[C@H](c1nc(C)no1)CSC2	0.2	1 (≈ 1.83 µM)	–	–
COc1cc(O)c2c(c1Br)C(=O)O[C@H](c1ccccc1)C(=O)NCC(=S)N[C@H](c1nc(C)no1)CSC2	1	0.5 (≈ 0.823 µM)	> 25	–
C[C@@H](O)[C@H]1C(=O)N2C(C(=O)O)=C(SCCNC=N)C[C@H]12 [IMIPENEM ANHYDROUS]	–	–	–	MIC50 [12]: 64 µg/mL (≈ 214 µM); MIC90 [12]: > 64 µg/mL; MIC50 [11]: 32 µg/mL (≈ 107 µM); MIC90 [11]: 64 µg/mL (≈ 214 µM); MIC50 [13]: 2 µg/mL (≈ 6.68 µM); MIC90 [13]: 2 µg/mL (≈ 6.68 µM)
